# Source: PubChem (several laboratories)
# Hits are enriched below; roughly 3.1% of the tested compounds scored in any of these assays.
# core dimer inh – blocks dimerization of HCV core protein | TR-FRET GST/Flag-core106 dimerization, 1536-well | inhibition, % at 5 µM | 300,000 tested, 0.33% active | AID 1899;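 active means inhibition above the mean of all tested compounds plus 3 SD, set per screening campaign, cut at about 45% in these data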
#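 System: GST/Flag-tagged HCV core106 proteins. Incubation: compound-protein-antibody incubation 4 h at 22.5 °C. Technique: HTRF with 340 nm excitation, 617/671 nm emission. Medium: KF-containing HEPES buffer, pH 7.45, DTT, CHAPS, BSA. Read-out: inhibition (%) from 671 over 617 nm ratio. Also added: Eu(K)-anti-GST 90 ng/mL plus XL665-anti-Flag 1 µg/mL.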
# VIM-2 inhibitor – blocks Pseudomonas aeruginosa VIM-2 metallo-beta-lactamase | purified VIM-2, nitrocefin hydrolysis, epi-absorbance fluorescence | inhibition, % at 5.6 µM | 290,000 tested, 0.89% active | AID 1527;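 active means inhibition above the mean of all tested compounds plus 3 SD, cutoff set per screening run, cut at about 7.5% in these data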;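 further: red hydrolysis product quenches plate fluorescence so inhibitors raise well fluorescence; 0% = enzyme with DMSO and 100% = DMSO without enzyme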
# HCV NS3 hel inh – blocks Hepatitis C virus NS3 helicase unwinding | NS3 helicase DNA unwinding, Cy5 molecular beacon fluorescence | inhibition, % at 10.9 µM | 290,000 tested, 0.56% active | AID 1800;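 active means inhibition above the mean of all tested compounds plus 3 SD, set per campaign, cut at about 35% in these data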;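 further: 0% = DMSO wells and 100% = thioflavine S control wells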
#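 Measured by: Cy5 fluorescence, 0 and 60 min reads / Assay system: NS3 helicase fragment of HCV / Control set: low DMSO, high thioflavine S at 110 µM / Times: 1 h reaction at 25 °C, ATP-initiated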
# UBC9 SUMO inh – SUMOylation inhibition. 290,000 tested, 0.36% active. inhibition, % at 35 µM. AID 2006. HTRF SUMOylation assay, SAE1/SAE2 + UBC9, in vitro; in the data active means inhibition above about 50%, passing the limit was not always enough; inconclusive means no clear call, values can overlap the other calls
# Target sequence (P63279 whole entry, looked up): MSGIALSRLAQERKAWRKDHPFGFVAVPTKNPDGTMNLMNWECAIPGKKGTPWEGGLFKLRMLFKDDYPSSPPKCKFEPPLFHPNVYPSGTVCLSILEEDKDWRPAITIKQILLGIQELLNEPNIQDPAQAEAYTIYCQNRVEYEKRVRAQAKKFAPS
# PHOSPHO1 block – inhibitors of human PHOSPHO1 phosphatase; Q8TCT1; recombinant PHOSPHO1, absorbance phosphatase assay; 290,000 tested, 1.1% active; inhibition, % at 13.3 µM; in the data active means inhibition above about 60%
# Target sequence (Q8TCT1 whole entry, looked up): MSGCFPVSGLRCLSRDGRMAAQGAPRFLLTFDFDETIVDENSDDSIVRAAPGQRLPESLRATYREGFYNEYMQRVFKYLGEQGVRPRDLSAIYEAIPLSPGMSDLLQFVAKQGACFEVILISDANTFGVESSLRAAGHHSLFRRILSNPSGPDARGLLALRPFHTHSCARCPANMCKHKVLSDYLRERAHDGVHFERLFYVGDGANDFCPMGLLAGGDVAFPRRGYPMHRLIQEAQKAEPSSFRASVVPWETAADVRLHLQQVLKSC
# IMP-1 inhibitor – inhibitors of Pseudomonas aeruginosa IMP-1 metallo-beta-lactamase | purified IMP-1, nitrocefin hydrolysis, epi-absorbance fluorescence | 290,000 tested, 0.45% active | AID 1556 | inhibition, % at 5.6 µM;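 active means inhibition above the mean plus 3 SD of all compounds in the same screening run, cut at about 4.5% in these data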;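 further: 0% = IMP-1 with DMSO and 100% = DMSO wells lacking enzyme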
#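 System: purified recombinant IMP-1 beta-lactamase. Medium: Zinc- and detergent-supplemented HEPES buffer, pH 7.1. Compound: one 5.6 µM dose […]. Schedule: 15 min preincubation plus 25 min reaction at 25 °C. Technique: Epi-absorbance fluorescence, 480 nm excitation, 530 nm emission.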
# NS3 hel confirm – confirmation of Hepatitis C virus NS3 helicase inhibitors; NS3 helicase DNA unwinding, Cy5 molecular beacon fluorescence; inhibition, % at 10.9 µM; AID 1943; 1,600 tested, 31% active; shares compounds with HCV NS3 hel inh;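 active means inhibition above the mean of all tested compounds plus 3 SD, cutoff set per campaign, cut at about 36% in these data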
# FID counter trip – counter-screen for HCV NS3 helicase inhibitors: DNA intercalator displacement. shares compounds with HCV NS3 hel inh. DNA fluorescent intercalator displacement, fluorescence. inhibition, % at 7.9 µM. 1,600 tested, 4% active. AID 1945; in the data active means inhibition above about 37%;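 further: 0% = vehicle and 100% = reference compound; higher means more displacement of ethidium bromide from the DNA hairpin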
# The depositor's hits bear a star; ? = inconclusive; · = not tested or not shown.
SMILES,core dimer inh,VIM-2 inhibitor,HCV NS3 hel inh,UBC9 SUMO inh,PHOSPHO1 block,IMP-1 inhibitor,NS3 hel confirm,FID counter trip
CCOC(=O)c1nc(C)sc1-c1ccnn1S(=O)(=O)c1cccc(Cl)c1,1.7,0.2,-8.5,4.2,53.3,-0.5,·,·
Cc1ccccc1-n1c(C)cc(/C=C2/C(=N)N3C(c4ccccc4)=CSC3=NC2=O)c1C,42.0,-3.4,39.8*,5.7,-5.1,-1.1,8.4,-10.9
CCOC(=O)/C=C/C(=O)OCc1csc(CC(=O)Nc2ccccc2C)n1,-13.0,-3.2,38.1*,-0.2,25.0,-4.8,-19.0,-24.7
O=C(C1=C(O)C(=O)N(CC2CCCO2)C1c1ccc(Cl)cc1Cl)c1ccco1 (stereo unspecified),-1.4,-0.8,67.6*,-8.5,27.9,-1.4,-3.0,-21.1
Cc1ccc(C(=O)N/C(=C/c2ccco2)C(=O)NCc2ccco2)cc1,-6.8,-0.6,37.4*,19.2,-5.9,1.8,1.4,9.4
CC(=O)NC(Cc1ccc(O)cc1)C(=O)NN (stereo unspecified),6.6,-2.2,0.8,-0.6,0.6,-3.0,·,·
Cc1nn(-c2ccccc2)c(C)c1-c1nnc(-c2c(C)nn(-c3ccccc3)c2C)o1,-1.5,-2.0,-3.3,7.4,47.4,-1.4,·,·
Cc1cc(OCc2nn[nH]n2)c2c(C)c(Cc3ccccc3)c(=O)oc2c1,8.8,3.2,69.0*,31.6,-27.7,-2.7,62.3*,-12.6
Cc1nn(CC(=O)NCCc2ccco2)c(=O)c2nn(-c3ccccc3)c(C)c12,37.9,-2.4,47.7*,17.5,7.2,-3.9,8.2,-7.2
Nc1nc(-c2cc(O)ccc2[N+](=O)[O-])cc(-c2ccccc2)c1[N+](=O)[O-],·,-2.1,96.2*,97.9*,29.0,-2.1,19.2,45.3*
COc1cc(C=C(c2nc3ccccc3s2)c2nc3ccccc3s2)cc(OC)c1O,16.3,-0.8,38.6*,6.4,-14.7,-0.3,-27.1,-7.8
N#CCC(=O)c1ccccc1Oc1ccc(Cl)cc1,4.7,-2.8,25.3,11.0,-17.1,-1.9,·,·
O=C(O)C1Nc2c(O)cc(Cl)c([N+](=O)[O-])c2C2C=CCC12 (stereo unspecified),-3.5,2.6,70.0*,98.7*,-45.0,-4.2,78.7*,21.6
C/C(=N\NC(=O)c1cc(O)ccc1O)c1cccc(NC(=O)c2ccc(Cl)cc2)c1,-10.5,-6.1,40.2*,51.5,46.2,-2.8,-16.8,11.2
COc1cccc(-n2c(N)c(C(=O)Nc3c(C)n(C)n(-c4ccccc4)c3=O)c3nc4ccccc4nc32)c1,19.1,2.1,37.5*,12.3,37.1,0.2,6.7,-55.5
COc1cc(NS(=O)(=O)c2ccc(NC(=S)NC(=O)c3ccc(F)cc3)cc2)nc(OC)n1,-11.7,-0.7,40.3*,-4.4,39.1,0.9,27.4,-13.1
C=CCn1c(SCC(=O)NC2CCS(=O)(=O)C2)nc2scc(C3CC3)c2c1=O (stereo unspecified),7.8,-1.1,-14.9,-6.4,-15.0,-2.1,·,·
O=c1[nH]c(=S)[nH]c2c1C(c1ccc(Br)cc1)c1c([nH]c(=S)[nH]c1=O)O2,29.9,-7.5,42.6*,80.3*,43.7,-2.2,75.1*,5.2
COc1ccccc1NC(=O)c1cccc(S(=O)(=O)N2CCOCC2)c1,0.8,-0.4,-4.1,18.5,15.2,0.7,·,·
COc1cc(/C=C2\SC(=O)N(CC(=O)Nc3ccc(C)cc3)C2=O)cc(Cl)c1OCC(=O)O,13.4,-1.0,42.5*,48.9,-16.1,-3.0,61.5*,18.8
Cc1ccc(-n2cccc2/C=C2/C(=N)N3C(=NC2=O)SN=C3S(C)(=O)=O)cc1Cl,38.9,-0.2,48.8*,46.0,-10.7,-0.7,63.6*,11.3
CN(C)c1ccc(C2CC(=O)C=C(Nc3ccccc3N)C2)cc1 (stereo unspecified),-4.3,-1.9,-2.7,0.8,20.3,-0.9,·,·
COc1cc(/C=N\NC(=O)CNC(=O)C2COc3ccccc3O2)ccc1O (stereo unspecified),-6.5,-3.0,5.3,-7.2,10.7,-3.8,·,·
Cc1nn(Cc2ccc(Cl)c(Cl)c2)c(C)c1NC(=O)c1cc(-c2ccco2)on1,14.5,0.0,39.9*,-4.4,-0.9,-0.9,-8.8,-54.5
Cc1cccc(NC(=S)NCC(c2cccnc2)N(C)C)c1C (stereo unspecified),-9.8,-0.1,3.4,-11.7,-11.7,-5.0,·,·
SMILES,core dimer inh,VIM-2 inhibitor,HCV NS3 hel inh,UBC9 SUMO inh,PHOSPHO1 block,IMP-1 inhibitor,NS3 hel confirm,FID counter trip
Cc1cc(-c2csc(NC(=O)c3cc4ccccc4o3)n2)c(C)n1C,74.2*,-2.9,49.6*,32.1,-3.3,-1.1,24.9,15.8
CC(C)NC(=O)CSc1nc(N)c(NC(=O)c2ccccc2F)c(=O)[nH]1,-9.5,-2.7,65.2*,-1.7,-15.9,-2.0,-2.7,-1.8
O=S(=O)(NC1CCCC1)c1cc(F)ccc1F,-4.7,-1.2,2.7,9.0,9.6,-1.5,·,·
CC(CNC(=O)c1ccc(OC2CCN(Cc3ccccn3)CC2)cc1)c1ccccc1 (stereo unspecified),4.5,-5.3,-13.5,8.2,14.7,0.0,·,·
CC(=O)Nc1ccc(NC2CCCCC2NS(=O)(=O)c2ccc(Cl)cc2)cc1 (stereo unspecified),-6.3,-1.8,4.5,-2.1,39.5,-0.6,·,·
CN(C)c1ccc(N/C=C/C(=O)C(C)(C)C)cc1,-21.9,-1.6,48.4*,-26.8,23.8,-3.0,18.6,25.7
CC1CCc2sc(NC(=O)C3CC(Cl)=CCC3C(=O)O)c(C#N)c2C1 (stereo unspecified),11.9,-1.1,31.1,3.2,-25.8,-2.4,·,·
Cc1nc2ccccn2c1C(=O)N/N=C/c1ccc2c(c1)OCO2,-4.5,-1.3,40.1*,-7.6,4.7,-1.2,-10.9,2.7
O=S(=O)(CCN1CCOCC1)c1ccc(OC(F)(F)F)cc1,1.5,0.3,2.4,17.2,·,-3.3,·,·
COc1ccc(OC)c(Nc2nc(-c3sc(N)nc3C)cs2)c1,-13.2,-2.8,4.4,0.3,52.7,-5.7,·,·
Cc1cc(-c2csc(NC(=O)c3ccc(C#N)cc3)n2)c(C)n1Cc1ccco1,48.6*,-4.6,58.5*,61.7,-4.4,-0.7,0.5,11.8
S=c1nc(-c2ccccc2)n(Cc2cccnc2)c2c1CCCC2,7.2,0.2,-13.2,12.5,11.6,-0.6,·,·
COCCNC(=O)c1cc2c(=O)n3cccc(C)c3nc2n1C,-15.4,·,·,23.7,32.6,·,·,·
CC(O)CNC(=O)Cc1cc(=O)[nH]c(=O)[nH]1 (stereo unspecified),0.8,-3.2,4.0,3.2,32.2,-4.0,·,·
O=C(Nc1cc(-c2ccccc2)sc1C(=O)O)c1cccc(F)c1,·,0.1,38.7*,4.0,9.4,1.9,45.6*,18.4
O=[N+]([O-])c1ccc(/C=C/C2=NN(c3ccccc3)C(c3ccco3)C2)cc1 (stereo unspecified),5.2,1.9,7.1,19.2,0.8,0.9,·,·
